pEC50, pIC50: −log10 of the molar value. Calls of active or inactive are those of the source. No cut-off for these calls is given here.
Tests used:
[1] = molecular target: T1, Nuclear receptor subfamily 1 group I member 2 (Homo sapiens, UniProt O75469); assay: Transactivation of PXR
T1 sequence (O75469 whole entry): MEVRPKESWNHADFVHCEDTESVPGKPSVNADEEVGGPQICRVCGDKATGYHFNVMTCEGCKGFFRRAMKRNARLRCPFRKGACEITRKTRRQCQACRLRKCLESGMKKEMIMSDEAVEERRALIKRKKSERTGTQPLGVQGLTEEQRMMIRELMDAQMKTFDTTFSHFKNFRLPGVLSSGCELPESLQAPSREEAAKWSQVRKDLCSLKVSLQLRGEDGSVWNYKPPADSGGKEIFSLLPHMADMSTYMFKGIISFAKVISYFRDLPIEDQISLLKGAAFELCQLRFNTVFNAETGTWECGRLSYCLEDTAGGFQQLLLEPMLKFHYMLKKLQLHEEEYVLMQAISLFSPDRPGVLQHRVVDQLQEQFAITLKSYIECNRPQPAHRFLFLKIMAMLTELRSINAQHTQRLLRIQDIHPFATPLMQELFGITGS

[2] = molecular target: T2, Peroxisome proliferator-activated receptor alpha (Homo sapiens) (UniProt Q07869); assay: Activation of PPARalpha up to 30 uM
T2 sequence (whole entry): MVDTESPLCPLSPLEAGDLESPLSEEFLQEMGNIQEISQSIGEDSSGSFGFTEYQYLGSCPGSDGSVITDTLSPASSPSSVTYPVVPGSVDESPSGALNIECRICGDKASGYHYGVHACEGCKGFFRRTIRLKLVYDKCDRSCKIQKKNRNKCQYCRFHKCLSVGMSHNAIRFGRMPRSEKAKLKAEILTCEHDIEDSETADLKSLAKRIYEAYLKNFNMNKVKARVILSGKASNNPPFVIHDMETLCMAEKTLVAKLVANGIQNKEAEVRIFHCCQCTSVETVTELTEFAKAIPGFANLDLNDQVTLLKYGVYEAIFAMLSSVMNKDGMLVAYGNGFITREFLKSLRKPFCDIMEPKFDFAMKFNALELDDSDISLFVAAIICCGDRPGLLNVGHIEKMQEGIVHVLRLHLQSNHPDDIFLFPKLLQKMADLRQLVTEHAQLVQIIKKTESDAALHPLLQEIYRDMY

[3] = Cmax in mouse at 30 umol/kg; type: ADME, organism-based; parameters: dose 30 umol/kg; settings: in vivo
How it was run: (§1)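 Oral dosing in mice, with the compound in water containing 0.5% methocel and 0.1% Tween 80. Plasma concentrations were measured at 1, 4 and 8 h after dosing.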

Cytochrome P450 1A2 = molecular target: T3, Cytochrome P450 1A2 (Homo sapiens, UniProt P05177); assay: Inhibition of CYP1A2; type: ADME
T3 sequence (P05177 whole entry): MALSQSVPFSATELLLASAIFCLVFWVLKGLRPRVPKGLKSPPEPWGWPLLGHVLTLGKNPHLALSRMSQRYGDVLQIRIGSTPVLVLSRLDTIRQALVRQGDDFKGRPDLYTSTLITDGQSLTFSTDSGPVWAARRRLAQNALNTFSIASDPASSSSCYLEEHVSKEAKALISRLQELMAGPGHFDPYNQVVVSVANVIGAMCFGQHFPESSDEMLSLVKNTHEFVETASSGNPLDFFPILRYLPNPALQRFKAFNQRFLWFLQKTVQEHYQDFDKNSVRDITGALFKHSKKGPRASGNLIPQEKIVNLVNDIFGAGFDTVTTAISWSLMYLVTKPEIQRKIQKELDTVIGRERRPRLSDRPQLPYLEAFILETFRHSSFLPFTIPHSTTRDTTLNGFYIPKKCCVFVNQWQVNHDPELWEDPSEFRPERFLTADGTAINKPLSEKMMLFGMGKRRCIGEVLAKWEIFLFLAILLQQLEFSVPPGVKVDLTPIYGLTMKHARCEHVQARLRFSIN

Cytochrome P450 2D6 = Cytochrome P450 2D6 (Homo sapiens, UniProt P10635); assay: Inhibition of CYP2D6; type: ADME
Sequence of Cytochrome P450 2D6 (P10635 whole entry): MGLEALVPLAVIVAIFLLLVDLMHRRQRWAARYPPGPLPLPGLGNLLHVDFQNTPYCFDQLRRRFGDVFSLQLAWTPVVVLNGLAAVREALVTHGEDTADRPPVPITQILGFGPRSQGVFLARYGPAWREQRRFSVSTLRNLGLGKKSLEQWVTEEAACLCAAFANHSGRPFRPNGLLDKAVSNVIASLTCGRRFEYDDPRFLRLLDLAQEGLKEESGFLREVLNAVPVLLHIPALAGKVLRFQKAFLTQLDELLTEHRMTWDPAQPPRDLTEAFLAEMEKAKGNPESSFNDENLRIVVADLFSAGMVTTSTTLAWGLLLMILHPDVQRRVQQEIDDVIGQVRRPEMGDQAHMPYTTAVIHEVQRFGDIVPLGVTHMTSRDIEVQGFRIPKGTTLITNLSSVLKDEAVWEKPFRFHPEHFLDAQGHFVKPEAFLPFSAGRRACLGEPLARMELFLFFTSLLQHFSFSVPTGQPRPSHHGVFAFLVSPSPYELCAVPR

[4] = molecular target: Voltage-gated inwardly rectifying potassium channel KCNH2 (Homo sapiens, UniProt Q12809); assay: Inhibition of human ERG
Sequence of Voltage-gated inwardly rectifying potassium channel KCNH2 (Q12809 whole entry): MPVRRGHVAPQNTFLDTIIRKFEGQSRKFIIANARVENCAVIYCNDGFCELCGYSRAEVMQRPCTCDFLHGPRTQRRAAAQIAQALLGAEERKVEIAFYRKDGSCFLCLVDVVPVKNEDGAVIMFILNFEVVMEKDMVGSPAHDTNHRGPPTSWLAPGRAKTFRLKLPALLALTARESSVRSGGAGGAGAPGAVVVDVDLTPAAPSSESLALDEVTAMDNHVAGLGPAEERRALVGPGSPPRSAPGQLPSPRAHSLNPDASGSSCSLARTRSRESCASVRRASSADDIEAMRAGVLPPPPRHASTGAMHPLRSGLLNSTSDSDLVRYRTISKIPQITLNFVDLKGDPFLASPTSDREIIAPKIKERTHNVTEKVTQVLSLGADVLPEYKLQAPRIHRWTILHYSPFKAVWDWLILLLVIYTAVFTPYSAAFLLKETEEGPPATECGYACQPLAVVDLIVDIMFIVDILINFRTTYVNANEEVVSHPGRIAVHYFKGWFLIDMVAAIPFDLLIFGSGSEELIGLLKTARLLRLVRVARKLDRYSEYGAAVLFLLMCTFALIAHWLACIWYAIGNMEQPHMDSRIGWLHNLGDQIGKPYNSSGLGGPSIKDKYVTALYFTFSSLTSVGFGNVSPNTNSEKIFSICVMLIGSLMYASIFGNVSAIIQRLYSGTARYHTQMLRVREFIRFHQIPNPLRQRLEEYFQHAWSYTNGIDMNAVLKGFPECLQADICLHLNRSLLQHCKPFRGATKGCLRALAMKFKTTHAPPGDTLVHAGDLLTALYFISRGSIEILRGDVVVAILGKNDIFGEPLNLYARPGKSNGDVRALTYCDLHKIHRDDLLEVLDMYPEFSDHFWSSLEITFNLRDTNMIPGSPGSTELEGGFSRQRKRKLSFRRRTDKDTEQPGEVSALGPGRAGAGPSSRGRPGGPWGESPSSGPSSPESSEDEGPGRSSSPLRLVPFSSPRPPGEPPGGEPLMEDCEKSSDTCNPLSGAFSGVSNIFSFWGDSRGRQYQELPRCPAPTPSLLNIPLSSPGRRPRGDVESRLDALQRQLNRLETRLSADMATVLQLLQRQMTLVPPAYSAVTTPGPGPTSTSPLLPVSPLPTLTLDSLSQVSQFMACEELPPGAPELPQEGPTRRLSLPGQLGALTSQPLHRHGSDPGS

[5] = molecular target: T4, Peroxisome proliferator-activated receptor gamma (Homo sapiens) (UniProt P37231); assay: Activation of PPARgamma up to 30 uM
T4 sequence (whole entry): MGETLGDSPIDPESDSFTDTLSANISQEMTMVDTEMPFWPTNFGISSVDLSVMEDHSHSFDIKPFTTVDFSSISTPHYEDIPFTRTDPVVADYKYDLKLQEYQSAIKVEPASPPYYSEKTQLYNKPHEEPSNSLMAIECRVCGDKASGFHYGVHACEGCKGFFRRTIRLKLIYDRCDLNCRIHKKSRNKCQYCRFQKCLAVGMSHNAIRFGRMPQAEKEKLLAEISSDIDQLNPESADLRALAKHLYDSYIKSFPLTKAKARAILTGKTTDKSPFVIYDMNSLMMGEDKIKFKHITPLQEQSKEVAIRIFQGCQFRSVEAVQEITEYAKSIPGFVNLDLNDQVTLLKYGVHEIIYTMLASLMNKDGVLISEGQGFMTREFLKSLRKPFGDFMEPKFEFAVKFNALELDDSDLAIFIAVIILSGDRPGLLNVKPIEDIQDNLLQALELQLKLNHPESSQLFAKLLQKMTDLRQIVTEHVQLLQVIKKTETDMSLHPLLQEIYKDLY

[6] = molecular target: 11-beta-hydroxysteroid dehydrogenase 1 (Mus musculus, UniProt P50172); assay: Inhibition of mouse 11beta-HSD-1
Sequence of 11-beta-hydroxysteroid dehydrogenase 1 (P50172 whole entry): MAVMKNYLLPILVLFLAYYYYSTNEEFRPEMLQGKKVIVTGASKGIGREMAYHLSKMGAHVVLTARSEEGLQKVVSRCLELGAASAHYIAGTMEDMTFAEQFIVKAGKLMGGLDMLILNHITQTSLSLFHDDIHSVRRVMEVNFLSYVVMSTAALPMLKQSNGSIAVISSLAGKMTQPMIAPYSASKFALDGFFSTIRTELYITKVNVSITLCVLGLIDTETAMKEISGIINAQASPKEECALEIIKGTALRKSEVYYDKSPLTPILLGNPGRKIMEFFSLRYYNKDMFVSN

Cytochrome P450 2C19 = Cytochrome P450 2C19 (Homo sapiens, UniProt P33261); assay: Inhibition of CYP2C19; type: ADME
Sequence of Cytochrome P450 2C19 (P33261 whole entry): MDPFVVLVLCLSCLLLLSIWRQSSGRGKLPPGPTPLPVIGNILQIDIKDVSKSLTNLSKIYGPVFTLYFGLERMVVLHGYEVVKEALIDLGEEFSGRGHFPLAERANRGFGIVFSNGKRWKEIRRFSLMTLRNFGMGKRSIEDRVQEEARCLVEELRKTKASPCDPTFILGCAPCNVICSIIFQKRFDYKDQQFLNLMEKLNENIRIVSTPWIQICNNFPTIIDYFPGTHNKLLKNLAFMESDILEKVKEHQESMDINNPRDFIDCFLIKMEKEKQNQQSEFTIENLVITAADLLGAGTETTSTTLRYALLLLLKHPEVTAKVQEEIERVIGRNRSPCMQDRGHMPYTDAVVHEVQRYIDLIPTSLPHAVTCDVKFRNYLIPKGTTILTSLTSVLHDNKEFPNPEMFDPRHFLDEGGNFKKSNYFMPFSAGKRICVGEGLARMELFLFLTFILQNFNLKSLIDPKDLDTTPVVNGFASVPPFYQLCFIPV

Cytochrome P450 2C9 = Cytochrome P450 2C9 (Homo sapiens, UniProt P11712); assay: Inhibition of CYP2C9; type: ADME
Sequence of Cytochrome P450 2C9 (P11712 whole entry): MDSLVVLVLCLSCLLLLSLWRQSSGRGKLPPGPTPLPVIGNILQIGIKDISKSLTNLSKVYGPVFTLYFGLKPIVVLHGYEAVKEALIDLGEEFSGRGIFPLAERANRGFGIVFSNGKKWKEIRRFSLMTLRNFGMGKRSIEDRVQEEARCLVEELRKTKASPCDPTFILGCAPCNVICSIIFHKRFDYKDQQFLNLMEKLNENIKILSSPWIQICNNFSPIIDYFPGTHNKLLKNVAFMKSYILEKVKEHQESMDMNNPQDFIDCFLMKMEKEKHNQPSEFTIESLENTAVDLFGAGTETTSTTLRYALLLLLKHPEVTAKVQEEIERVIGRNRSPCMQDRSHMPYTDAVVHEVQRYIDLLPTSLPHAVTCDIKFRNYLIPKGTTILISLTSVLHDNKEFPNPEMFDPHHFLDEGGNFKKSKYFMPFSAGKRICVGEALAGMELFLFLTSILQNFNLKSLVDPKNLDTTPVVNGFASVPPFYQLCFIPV

[7] = Metabolic stability in mouse liver microsomes assessed as compound remaining after 10 mins; type: ADME, Microsome; settings: liver microsomes, read-out: Stability
[8] = AUC (0 to 8 hrs) in mouse at 30 umol/kg; type: ADME, organism-based; parameters: time < 8 hr, dose 30 umol/kg; settings: plasma; how it was run: as §1
Cytochrome P450 3A4 = Cytochrome P450 3A4 (Homo sapiens, UniProt P08684); assay: Inhibition of CYP3A4; type: ADME
Sequence of Cytochrome P450 3A4 (P08684 whole entry): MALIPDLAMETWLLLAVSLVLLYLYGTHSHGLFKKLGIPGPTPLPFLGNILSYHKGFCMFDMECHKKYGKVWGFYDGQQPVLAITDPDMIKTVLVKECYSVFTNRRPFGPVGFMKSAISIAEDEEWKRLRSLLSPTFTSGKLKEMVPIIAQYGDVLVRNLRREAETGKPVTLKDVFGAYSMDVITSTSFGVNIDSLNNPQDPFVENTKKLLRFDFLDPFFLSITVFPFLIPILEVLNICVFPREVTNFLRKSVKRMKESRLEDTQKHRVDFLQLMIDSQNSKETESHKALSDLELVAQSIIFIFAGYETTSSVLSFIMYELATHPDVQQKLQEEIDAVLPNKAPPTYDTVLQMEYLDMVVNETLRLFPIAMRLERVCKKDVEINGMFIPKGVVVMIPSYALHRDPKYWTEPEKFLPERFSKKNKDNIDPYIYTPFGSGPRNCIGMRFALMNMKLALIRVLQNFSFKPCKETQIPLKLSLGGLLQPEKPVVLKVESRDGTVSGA

[9] = molecular target: 11-beta-hydroxysteroid dehydrogenase type 2 (Homo sapiens) (UniProt P80365); assay: Inhibition of human 11beta-HSD-2
[10] = molecular target: T5, Peroxisome proliferator-activated receptor delta (Homo sapiens) (UniProt Q03181); assay: Activation of PPARdelta up to 30 uM
T5 sequence (whole entry): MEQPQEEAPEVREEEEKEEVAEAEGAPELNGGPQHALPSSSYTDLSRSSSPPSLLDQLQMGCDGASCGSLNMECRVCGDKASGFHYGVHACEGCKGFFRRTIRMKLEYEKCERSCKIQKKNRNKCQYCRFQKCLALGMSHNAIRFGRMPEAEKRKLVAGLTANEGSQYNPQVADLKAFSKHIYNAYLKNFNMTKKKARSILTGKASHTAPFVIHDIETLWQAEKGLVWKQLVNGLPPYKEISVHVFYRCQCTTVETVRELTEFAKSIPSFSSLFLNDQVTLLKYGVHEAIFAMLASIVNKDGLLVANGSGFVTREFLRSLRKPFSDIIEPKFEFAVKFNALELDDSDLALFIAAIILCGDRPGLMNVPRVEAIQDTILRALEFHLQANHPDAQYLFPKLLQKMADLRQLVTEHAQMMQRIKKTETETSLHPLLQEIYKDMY

[11] = molecular target: T6, 11-beta-hydroxysteroid dehydrogenase type 2 (Homo sapiens) (UniProt P80365); assay: Inhibition of human 11beta-HSD-2 at 10 uM
T6 sequence (whole entry): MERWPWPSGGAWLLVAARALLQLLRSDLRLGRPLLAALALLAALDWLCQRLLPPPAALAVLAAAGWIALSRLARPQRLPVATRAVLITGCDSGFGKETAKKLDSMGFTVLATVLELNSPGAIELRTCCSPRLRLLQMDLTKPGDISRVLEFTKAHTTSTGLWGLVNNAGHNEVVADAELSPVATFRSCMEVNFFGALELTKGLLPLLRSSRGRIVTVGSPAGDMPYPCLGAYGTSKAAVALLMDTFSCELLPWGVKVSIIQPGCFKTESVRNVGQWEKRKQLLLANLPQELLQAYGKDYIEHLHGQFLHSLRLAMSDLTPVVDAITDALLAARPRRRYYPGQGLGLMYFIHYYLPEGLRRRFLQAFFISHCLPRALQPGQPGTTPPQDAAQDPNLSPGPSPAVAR

[12] = Metabolic stability in human liver microsomes assessed as compound remaining after 10 mins; type: ADME, Microsome; settings: liver microsomes, read-out: Stability

pEC50 [1]: < 4.30 | Activity [2]: inactive | Cmax [3]: 480 nM | inhibition (INH) (Cytochrome P450 1A2): Active | inhibition (INH) (Cytochrome P450 2D6): Active | Activity [5]: inactive | pIC50 [6]: 6.92 | inhibition (INH) (Cytochrome P450 2C19): Active | inhibition (INH) (Cytochrome P450 2C9): Active | remaining at 10 min [7]: 48% | AUC(0-t) at 8 h [8]: 2 µM·h | inhibition (INH) (Cytochrome P450 3A4): Active | inhibition [9]: inactive | Activity [10]: inactive | inhibition [11]: < 50% | remaining at 10 min [12]: 78%
Structure (SMILES): O=C(O)CC1(c2ccc(F)cc2)C2CC3CC(C2)CC1C3 (configuration not stated)
inhibition (INH) [4]: Active
